NPY-Y1 antag: blocks the human neuropeptide Y Y1 receptor; P25929; HEK293-CNG Y1 cells, membrane potential fluorescence; NPY at EC95, then isoproterenol; inhibition, % at 3.6 µM; 200,000 compounds, 1% hits; AID 1040;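 active = inhibition above the campaign mean inhibition of all tested compounds plus 3 SD, cut at about 20% in these data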
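Material: HEK293 Y1/CNG channel cell line; also added: NPY (25 nM), isoproterenol (1 µM), Ro 20-1724 (25 µM); doses: one concentration, 3.6 µM, in 0.4% DMSO; schedule: compound incubation 1 h at room temperature, readout 45 min post-stimulation; technique: membrane potential fluorescence; measure: fluorescence ratio normalized to % inhibition between controls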
NPY1 pot ag: potentiates or activates human NPY-Y1 receptor; 220,000 compounds, 0.37% hits; AID 1304; P25929; activation, % at 3.6 µM; NPY-Y1 expressing cells, potentiator/agonist activation; in the data active = activation above about 33%, passing the limit was not always enough;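 also: cells stimulated with NPY at EC10 then isoproterenol at EC100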
S1P4 antagonist: human S1P4 receptor antagonism; O95977; S1P4-expressing cells, antagonist mode, reporter read-out; inhibition, % at 4.98 µM; 220,000 compounds, 0.26% hits; in the data active = inhibition above about 29%
Target sequence (O95977 whole entry, looked up): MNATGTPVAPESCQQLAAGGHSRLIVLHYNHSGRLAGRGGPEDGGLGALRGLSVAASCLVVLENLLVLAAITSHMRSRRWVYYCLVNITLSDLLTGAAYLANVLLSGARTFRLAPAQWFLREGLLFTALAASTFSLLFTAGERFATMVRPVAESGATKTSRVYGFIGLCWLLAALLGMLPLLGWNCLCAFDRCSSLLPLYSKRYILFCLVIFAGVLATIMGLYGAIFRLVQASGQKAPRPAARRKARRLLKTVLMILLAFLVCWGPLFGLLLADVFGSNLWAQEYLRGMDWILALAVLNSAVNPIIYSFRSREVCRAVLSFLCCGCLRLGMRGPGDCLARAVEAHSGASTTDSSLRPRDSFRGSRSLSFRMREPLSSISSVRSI
NPY-Y2 antag: NPY-Y2 (human) receptor antagonism | P49146 | NPY-Y2 expressing cells, antagonist mode | inhibition, % at 2.7 µM | 140,000 compounds, 0.99% hits | AID 793; in the data active = inhibition above about 17%
S1P4 agonist: human S1P4 receptor agonism | activation, % at 4.98 µM | 220,000 compounds, 0.35% hits | AID 1509 | S1P4-expressing cell line, agonist reporter assay; in the data active = activation above about 11%
NPY-Y2 PAM-ag: human NPY-Y2 potentiation or agonism, primary screen | cells expressing NPY-Y2, potentiator/agonist read-out | activation, % at 3.6 µM | 220,000 compounds, 0.45% hits | AID 1359; in the data active = activation above about 27%;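 also: cells stimulated with NPY near EC25 plus isoproterenol at EC100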
S1P4 antag cf: confirmation of human S1P4 receptor antagonists; shares compounds with S1P4 antagonist; S1P4-expressing cell line, antagonist mode, reporter read-out; inhibition, % at 4.98 µM; 520 compounds, 71% hits; in the data active = inhibition above about 30%
S1P1 antagonist: counter-screen for S1P4 antagonists: antagonists of human S1P1; shares compounds with S1P4 antagonist; cell-based S1P1 antagonist counterscreen, inhibition; inhibition, % at 4.98 µM; 520 compounds, 37% hits; AID 1564; in the data active = inhibition above about 40%;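 also: receptor stimulated with S1P near its EC80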
Hits are given with their value. Only some compounds are listed: those with a hit (about 2.4% of all), similar ones and a draw of the others.

How did CCOC(=O)N1CCN(CC(O)COC2CC(C)CCC2C(C)C)CC1 (configuration not stated) do in these assays?
NPY-Y1 antag: inactive; NPY1 pot ag: inactive; S1P4 antagonist: inactive; NPY-Y2 antag: inactive; S1P4 agonist: inactive; NPY-Y2 PAM-ag: inactive

What do the screens show for `COCCN=C1Sc2nc3ccc(C)cc3cc2CN1Cc1cccs1`?
NPY-Y1 antag: inactive; NPY1 pot ag: inactive; S1P4 antagonist: inactive; S1P4 agonist: inactive; NPY-Y2 PAM-ag: inactive

How did O=S(=O)(c1ccc(Br)c2nsnc12)N1CCOCC1 do in these assays?
NPY-Y1 antag: inactive; NPY1 pot ag: inactive; S1P4 antagonist: 79; NPY-Y2 antag: inactive; S1P4 agonist: inactive; NPY-Y2 PAM-ag: inactive; S1P4 antag cf: 39; S1P1 antagonist: inactive

Results for Cc1ccc(NC(=O)C(c2ccccc2)N(C)C)cc1Cl (configuration not stated) ?
NPY-Y1 antag: inactive; NPY1 pot ag: inactive; S1P4 antagonist: 34; S1P4 agonist: inactive; NPY-Y2 PAM-ag: inactive; S1P4 antag cf: 31; S1P1 antagonist: inactive

How did COc1ccc(NC(=O)/C(Cl)=C(/Cl)S(=O)(=O)Cc2ccc(C)cc2)cn1 do in these assays?
NPY-Y1 antag: inactive; NPY1 pot ag: inactive; S1P4 antagonist: 60; NPY-Y2 antag: inactive; S1P4 agonist: inactive; NPY-Y2 PAM-ag: inactive; S1P4 antag cf: 116; S1P1 antagonist: 89

What do the screens show for `C/C(=N\NC(=O)c1ccncc1)c1cc2ccccc2oc1=O`?
NPY-Y1 antag: inactive; NPY1 pot ag: inactive; S1P4 antagonist: inactive; NPY-Y2 antag: inactive; S1P4 agonist: inactive; NPY-Y2 PAM-ag: inactive

How did Cc1nc2ccc(NC(=O)c3nn(CC(C)C)c(=O)c4ccccc34)cc2s1 do in these assays?
NPY-Y1 antag: inactive; NPY1 pot ag: inactive; S1P4 antagonist: 40; NPY-Y2 antag: inactive; S1P4 agonist: inactive; NPY-Y2 PAM-ag: inactive; S1P4 antag cf: 45; S1P1 antagonist: inactive

How did N#CCSc1nnc(SCC#N)s1 do in these assays?
NPY1 pot ag: inactive; S1P4 antagonist: 32; S1P4 agonist: inactive; NPY-Y2 PAM-ag: inactive; S1P4 antag cf: inactive; S1P1 antagonist: inactive

What do the screens show for `O=C(Cn1cnc2ccccc21)NCc1ccccc1`?
NPY-Y1 antag: inactive; NPY1 pot ag: inactive; S1P4 antagonist: inactive; NPY-Y2 antag: inactive; S1P4 agonist: inactive; NPY-Y2 PAM-ag: inactive

What do the screens show for `CCOC(=O)COc1ccc2ccccc2c1/C=C/[N+](=O)[O-]`?
NPY-Y1 antag: inactive; NPY1 pot ag: inactive; S1P4 antagonist: 49; NPY-Y2 antag: inactive; S1P4 agonist: inactive; NPY-Y2 PAM-ag: inactive; S1P4 antag cf: 120; S1P1 antagonist: 155

What do the screens show for `Cc1cccc(CCNC(=O)C2CCCN(S(=O)(=O)c3cnc[nH]3)C2)c1` (configuration not stated)?
NPY-Y1 antag: inactive; NPY1 pot ag: inactive; S1P4 antagonist: inactive; NPY-Y2 antag: inactive; S1P4 agonist: inactive; NPY-Y2 PAM-ag: inactive

How did Cn1cccc1C(=O)NC(=O)COC(=O)C12CC3CC(CC(O)(C3)C1)C2 do in these assays?
NPY-Y1 antag: inactive; NPY1 pot ag: inactive; S1P4 antagonist: 33.1; NPY-Y2 antag: inactive; S1P4 agonist: inactive; NPY-Y2 PAM-ag: inactive; S1P4 antag cf: inactive; S1P1 antagonist: inactive

How did CCCCNC(=O)c1c(C)cc(=O)oc1C do in these assays?
NPY-Y1 antag: inactive; NPY1 pot ag: inactive; S1P4 antagonist: inactive; NPY-Y2 antag: inactive; S1P4 agonist: inactive; NPY-Y2 PAM-ag: inactive

How did CCOC(=O)Cn1nc(C)c(NC(=O)COc2ccc([N+](=O)[O-])c(C)c2)c1C do in these assays?
NPY-Y1 antag: inactive; NPY1 pot ag: inactive; S1P4 antagonist: 40; S1P4 agonist: inactive; NPY-Y2 PAM-ag: inactive; S1P4 antag cf: inactive; S1P1 antagonist: inactive

What do the screens show for `COC(=O)c1ccccc1OCCOCCOc1cccc2ccc(C)nc12`?
NPY-Y1 antag: inactive; NPY1 pot ag: inactive; S1P4 antagonist: inactive; S1P4 agonist: inactive; NPY-Y2 PAM-ag: inactive

How did CCOC(=O)COc1ccc(/C=C/[N+](=O)[O-])c(OCC(=O)OCC)c1 do in these assays?
NPY-Y1 antag: inactive; NPY1 pot ag: inactive; S1P4 antagonist: 30; NPY-Y2 antag: inactive; S1P4 agonist: inactive; NPY-Y2 PAM-ag: inactive; S1P4 antag cf: 116; S1P1 antagonist: 83

How did Cc1ccc(N2C(=O)CC(NCC3CCCO3)C2=O)cc1 (configuration not stated) do in these assays?
NPY-Y1 antag: inactive; NPY1 pot ag: inactive; S1P4 antagonist: inactive; S1P4 agonist: inactive; NPY-Y2 PAM-ag: inactive

Results for c1ccc(Nc2ccc(-n3ccnc3)nn2)cc1 ?
NPY-Y1 antag: inactive; NPY1 pot ag: inactive; S1P4 antagonist: inactive; S1P4 agonist: inactive; NPY-Y2 PAM-ag: inactive

Results for S=c1[nH]nc(-c2cc(-c3ccccc3)n[nH]2)n1/N=C/C(Br)=C/c1ccccc1 ?
NPY1 pot ag: inactive; S1P4 antagonist: 35; S1P4 agonist: inactive; NPY-Y2 PAM-ag: inactive; S1P4 antag cf: 66; S1P1 antagonist: inactive

Results for C=CCc1cc(OC)ccc1OCC(O)CN1CCN(c2ccc(OC)cc2)CC1 (configuration not stated) ?
NPY-Y1 antag: inactive; NPY1 pot ag: inactive; S1P4 antagonist: inactive; NPY-Y2 antag: inactive; S1P4 agonist: inactive; NPY-Y2 PAM-ag: inactive

How did CC(C)CC(=O)/C(=C\c1ccc(Cl)cc1Cl)n1cncn1 do in these assays?
NPY-Y1 antag: inactive; NPY1 pot ag: inactive; S1P4 antagonist: 53; NPY-Y2 antag: inactive; S1P4 agonist: inactive; NPY-Y2 PAM-ag: inactive; S1P4 antag cf: 119; S1P1 antagonist: 96

How did COc1ccc(/C=C(/C(=O)c2ccc(Cl)cc2Cl)n2cncn2)cc1 do in these assays?
NPY-Y1 antag: inactive; NPY1 pot ag: inactive; S1P4 antagonist: 37; NPY-Y2 antag: inactive; S1P4 agonist: inactive; NPY-Y2 PAM-ag: inactive; S1P4 antag cf: inactive; S1P1 antagonist: inactive

What do the screens show for `N#CCCN1CCN(Cc2cc(-c3ccccc3)ccc2O)CC1`?
NPY-Y1 antag: inactive; NPY1 pot ag: inactive; S1P4 antagonist: 39.2; NPY-Y2 antag: inactive; S1P4 agonist: inactive; NPY-Y2 PAM-ag: inactive; S1P4 antag cf: inactive; S1P1 antagonist: inactive

What do the screens show for `Cc1ccc(OCC(=O)OCCN2C(=O)c3ccccc3C2=O)cc1C`?
NPY-Y1 antag: inactive; NPY1 pot ag: inactive; S1P4 antagonist: inactive; NPY-Y2 antag: inactive; S1P4 agonist: inactive; NPY-Y2 PAM-ag: inactive

What do the screens show for `Nc1ccc(C(=O)OCC(=O)c2cccc([N+](=O)[O-])c2)cc1`?
NPY-Y1 antag: inactive; NPY1 pot ag: inactive; S1P4 antagonist: inactive; S1P4 agonist: inactive; NPY-Y2 PAM-ag: inactive

What do the screens show for `Cc1ccc(OCC(=O)NCc2ccco2)c([N+](=O)[O-])n1`?
NPY-Y1 antag: inactive; NPY1 pot ag: inactive; S1P4 antagonist: inactive; S1P4 agonist: inactive; NPY-Y2 PAM-ag: inactive

How did CC(=O)N1CCN(c2ccccc2NC(=O)COc2ccc(Br)cc2)CC1 do in these assays?
NPY-Y1 antag: inactive; NPY1 pot ag: inactive; S1P4 antagonist: inactive; NPY-Y2 antag: inactive; S1P4 agonist: inactive; NPY-Y2 PAM-ag: inactive

Bioassay records (PubChem BioAssay)
